# Columns and labels:
# [1] = target: 5-hydroxytryptamine receptor 7 (Rattus norvegicus, UniProt P32305); test: Binding affinity for rat serotonin 5-HT7 receptor expressed in Sf9 cells using [3H]5-HT radioligand
# Method in brief: (§1)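 In vitro radioligand binding on cloned receptors. For 5-HT7, cloned rat receptor expressed in Sf9 cells was labeled with [3H]5-HT. For 5-HT1A, cloned receptor expressed in CHO cells was labeled with [3H]8-OH-DPAT.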
# [2] = target: 5-hydroxytryptamine receptor 7 (Rattus norvegicus) (UniProt P32305); test: Efficacy at the 5-HT7 receptor by measuring its effect on cAMP production in CHO cells; type: functional, cell-based
# [3] = organism: Rattus norvegicus; test: Ratio of binding affinity for serotonin 5-HT1A to serotonin 5-HT7
# [4] = Binding affinity for rat serotonin 5-HT1A receptor using [3H]8-OH-DPAT as radioligand expressed in CHO cells; type: cell-based; method in brief: as §1
# 5-hydroxytryptamine receptor 7 (Rattus norvegicus), sequence (P32305 whole entry): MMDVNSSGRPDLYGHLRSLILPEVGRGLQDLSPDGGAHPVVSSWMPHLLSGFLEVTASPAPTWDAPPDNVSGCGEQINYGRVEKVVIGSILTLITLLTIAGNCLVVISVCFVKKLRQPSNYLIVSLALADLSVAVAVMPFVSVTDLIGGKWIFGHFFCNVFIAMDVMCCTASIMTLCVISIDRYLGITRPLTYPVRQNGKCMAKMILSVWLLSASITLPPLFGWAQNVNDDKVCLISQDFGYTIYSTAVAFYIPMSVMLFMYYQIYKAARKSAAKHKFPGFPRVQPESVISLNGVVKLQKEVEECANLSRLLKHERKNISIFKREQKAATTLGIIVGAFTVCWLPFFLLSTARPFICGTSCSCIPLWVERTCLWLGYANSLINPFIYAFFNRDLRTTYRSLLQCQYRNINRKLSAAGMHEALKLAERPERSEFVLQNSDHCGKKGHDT
# 5-hydroxytryptamine receptor 7, sequence (P32305 whole entry): as above
smiles,measurement,setting,value
Cc1cccc(C)c1-c1ccc2c(c1)C[C@H](N(C)C)CO2,Ki,[1],13.4 nM
same,Efficacy,[2],76%
same,Ratio,[3],6
same,Ki,[4],75.1 nM
CCCN(CCC)[C@H]1COc2c(cccc2-c2c(OC)cccc2OC)C1,Ratio,[3],27
same,Ki,[4],174 nM
COc1c(-c2ccc3c(c2)C[C@H](N(C)C)CO3)ccc2ccccc12,Ki,[1],75.9 nM
same,Ratio,[3],8
same,Ki,[4],594 nM
O=S(=O)(c1ccc2cc[nH]c2c1)N1CCC[C@@H]1CCN1CCC(Oc2ccc(Cl)cc2)CC1,Ki,[1],1.99 nM
same,Efficacy,[2]; filed as antagonist,Antagonist
same,Ratio,[3],282
same,Ki,[4],562 nM
CN(C)[C@@H]1COc2ccc(-c3ccccc3)cc2C1,Ki,[1],> 1000 nM
COc1cccc(OC)c1-c1ccc2c(c1)C[C@H](N(C)C)CO2,Ki,[1],367 nM
COc1cccc(OC)c1-c1cccc2c1OC[C@@H](N(C)C)C2,Ki,[1],5.29 nM
same,Efficacy,[2],28%
same,Ratio,[3],> 189
same,Ki,[4],> 1000 nM
CN(C)[C@@H]1COc2ccc(-c3c(O)cccc3O)cc2C1,Ki,[1],> 1000 nM
